Measurements reported in ChEMBL document CHEMBL1781959, “Synthesis and in vitro antitumor activity of substituted quinazoline and quinoxaline derivatives: search for anticancer agent” (Eur J Med Chem, 2011).

Columns and labels:
Type in all cases: functional
786-0 = assay: Anticancer activity against human 786-0 cells assessed as cell growth promotion at 10^-5 M after 48 hrs by SRB assay relative to control
SK-MEL-5 = assay: Anticancer activity against human SK-MEL-5 cells assessed as cell growth promotion at 10^-5 M after 48 hrs by SRB assay relative to control
RXF 393 = assay: Anticancer activity against human RXF393 cells assessed as cell growth promotion at 10^-5 M after 48 hrs by SRB assay relative to control
SNB-19 = assay: Anticancer activity against human SNB19 cells assessed as cell growth promotion at 10^-5 M after 48 hrs by SRB assay relative to control
HT-29 = assay: Anticancer activity against human HT-29 cells assessed as cell growth promotion at 10^-5 M after 48 hrs by SRB assay relative to control
SK-OV-3 = assay: Anticancer activity against human SKOV3 cells assessed as cell growth promotion at 10^-5 M after 48 hrs by SRB assay relative to control
UO-31 = assay: Anticancer activity against human UO31 cells assessed as cell growth promotion at 10^-5 M after 48 hrs by SRB assay relative to control
NCI-H23 = assay: Anticancer activity against human NCI-H23 cells assessed as cell growth promotion at 10^-5 M after 48 hrs by SRB assay relative to control
K562 = assay: Anticancer activity against human K562 cells assessed as cell growth promotion at 10^-5 M after 48 hrs by SRB assay relative to control
KM12 = assay: Anticancer activity against human KM12 cells assessed as cell growth promotion at 10^-5 M after 48 hrs by SRB assay relative to control
U-251 = assay: Anticancer activity against human U251 cells assessed as cell growth promotion at 10^-5 M after 48 hrs by SRB assay relative to control
CAKI-1 = assay: Anticancer activity against human Caki1 cells assessed as cell growth promotion at 10^-5 M after 48 hrs by SRB assay relative to control
SR = assay: Anticancer activity against human SR cells assessed as cell growth promotion at 10^-5 M after 48 hrs by SRB assay relative to control
EKVX = assay: Anticancer activity against human EKVX cells assessed as cell growth promotion at 10^-5 M after 48 hrs by SRB assay relative to control
SF-268 = assay: Anticancer activity against human SF268 cells assessed as cell growth promotion at 10^-5 M after 48 hrs by SRB assay relative to control
HCT-116 = assay: Anticancer activity against human HCT116 cells assessed as cell growth promotion at 10^-5 M after 48 hrs by SRB assay relative to control
NCI-H460 = assay: Anticancer activity against human NCI-H460 cells assessed as cell growth promotion at 10^-5 M after 48 hrs by SRB assay relative to control
UACC-62 = assay: Anticancer activity against human UACC62 cells assessed as cell growth promotion at 10^-5 M after 48 hrs by SRB assay relative to control
MDA-MB-435 = assay: Anticancer activity against human MDA-MB-435 cells assessed as cell growth promotion at 10^-5 M after 48 hrs by SRB assay relative to control
SW-620 = assay: Anticancer activity against human SW620 cells assessed as cell growth promotion at 10^-5 M after 48 hrs by SRB assay relative to control
OVCAR-5 = assay: Anticancer activity against human OVCAR5 cells assessed as cell growth promotion at 10^-5 M after 48 hrs by SRB assay relative to control
HCT-15 = assay: Anticancer activity against human HCT15 cells assessed as cell growth promotion at 10^-5 M after 48 hrs by SRB assay relative to control
Malme-3M = assay: Anticancer activity against human MALME-3M cells assessed as cell growth promotion at 10^-5 M after 48 hrs by SRB assay relative to control
MDA-MB-231 = assay: Anticancer activity against human MDA-MB-231 cells assessed as cell growth promotion at 10^-5 M after 48 hrs by SRB assay relative to control
CCRF-CEM = assay: Anticancer activity against human CCRF-CEM cells assessed as cell growth promotion at 10^-5 M after 48 hrs by SRB assay relative to control
NCI/ADR-RES = assay: Anticancer activity against human NCI/ADR-RES cells assessed as cell growth promotion at 10^-5 M after 48 hrs by SRB assay relative to control
UACC-257 = assay: Anticancer activity against human UACC257 cells assessed as cell growth promotion at 10^-5 M after 48 hrs by SRB assay relative to control
A498 = assay: Anticancer activity against human A498 cells assessed as cell growth promotion at 10^-5 M after 48 hrs by SRB assay relative to control
SN12C = assay: Anticancer activity against human SN12C cells assessed as cell growth promotion at 10^-5 M after 48 hrs by SRB assay relative to control
[1] = Anticancer activity against human Hs 578T cells assessed as cell growth promotion at 10^-5 M after 48 hrs by SRB assay relative to control
M14 = assay: Anticancer activity against human M14 cells assessed as cell growth promotion at 10^-5 M after 48 hrs by SRB assay relative to control
MOLT-4 = assay: Anticancer activity against human MOLT4 cells assessed as cell growth promotion at 10^-5 M after 48 hrs by SRB assay relative to control
HL-60(TB) = assay: Anticancer activity against human HL-60(TB) cells assessed as cell growth promotion at 10^-5 M after 48 hrs by SRB assay relative to control
In short: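 NCI-60 single-dose screen: compound at 10^-5 M, 48 h at 37 °C, 5% CO2; cells grown in RPMI 1640 with 5% FBS and 2 mM L-glutamine, pre-incubated 24 h before dosing. Adherent cells fixed with cold TCA; endpoint is sulforhodamine B protein staining. Percent growth of treated cells is reported relative to untreated control.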

OVCAR-3 = assay: Anticancer activity against human OVCAR3 cells assessed as cell growth promotion at 10^-5 M after 48 hrs by SRB assay relative to control
NCI-H322M = assay: Anticancer activity against human NCI-H322M cells assessed as cell growth promotion at 10^-5 M after 48 hrs by SRB assay relative to control
[2] = Anticancer activity against human […] cells assessed as cell growth promotion at 10^-5 M after 48 hrs by SRB assay relative to control
HOP-62 = assay: Anticancer activity against human HOP62 cells assessed as cell growth promotion at 10^-5 M after 48 hrs by SRB assay relative to control
T47D = assay: Anticancer activity against human T47D cells assessed as cell growth promotion at 10^-5 M after 48 hrs by SRB assay relative to control

`COc1ccc(OC)c(/C=C/c2nc3ccccc3nc2SCc2nc3ccccc3[nH]2)c1` gave an Activity (786-0) of 90.52%, an Activity (SK-MEL-5) of 75.46% and an Activity (RXF 393) of 87%. It also gave an Activity (SNB-19) of 98.9%, an Activity (HT-29) of 80.4% and an Activity (SK-OV-3) of 85.7%. The Activity (UO-31) was 60.33%, the Activity (NCI-H23) was 92.16% and the Activity (K562) was 90.78%. It also gave an Activity (KM12) of 97.42%, an Activity (U-251) of 104% and an Activity (CAKI-1) of 83.86%. It also gave an Activity (SR) of 81.4%, an Activity (EKVX) of 81.9% and an Activity (SF-268) of 99.47%. The Activity (HCT-116) was 73.92%, the Activity (NCI-H460) was 94.48% and the Activity (UACC-62) was 80.62%. For the same compound, the Activity (MDA-MB-435) was 105%, the Activity (SW-620) was 96.03% and the Activity (OVCAR-5) was 101%. The Activity (HCT-15) was 103%, the Activity (Malme-3M) was 108% and the Activity (MDA-MB-231) was 96.56%. The Activity (CCRF-CEM) was 81.59%, the Activity (NCI/ADR-RES) was 95.82% and the Activity (UACC-257) was 111%. It also gave an Activity (A498) of 95.89%, an Activity (SN12C) of 88.34% and an Activity [1] of 87.08%. It also gave an Activity (M14) of 99.58%, an Activity (MOLT-4) of 69.92% and an Activity (HL-60(TB)) of 91.21%. The Activity (OVCAR-3) was 107%, the Activity (NCI-H322M) was 94.87% and the Activity [2] was 77.53%. For the same compound, the Activity (HOP-62) was 87.33% and the Activity (T47D) was 63.43%.
